Reference: ChEMBL document CHEMBL4028886 (J Med Chem, 2017)
Active and inactive are the calls of the source. The rule behind the calls is not given here.

What was measured:
Type in all cases: cell-based
[1] = target: Sodium-dependent serotonin transporter (Homo sapiens, UniProt P31645); assay: Inhibition of re-uptake of [3H]-5-HT at human SERT expressed in HEK293 cells preincubated for 5 mins followed by [3H]-dopamine addition measured after 1 min by liquid scintillation counting
[2] = target: T1, Sodium-dependent dopamine transporter (Homo sapiens, UniProt Q01959); assay: Inhibition of re-uptake of [3H]-dopamine at human DAT expressed in HEK293 cells preincubated for 5 mins followed by [3H]-dopamine addition measured after 1 min by liquid scintillation counting
T1 sequence (Q01959 whole entry): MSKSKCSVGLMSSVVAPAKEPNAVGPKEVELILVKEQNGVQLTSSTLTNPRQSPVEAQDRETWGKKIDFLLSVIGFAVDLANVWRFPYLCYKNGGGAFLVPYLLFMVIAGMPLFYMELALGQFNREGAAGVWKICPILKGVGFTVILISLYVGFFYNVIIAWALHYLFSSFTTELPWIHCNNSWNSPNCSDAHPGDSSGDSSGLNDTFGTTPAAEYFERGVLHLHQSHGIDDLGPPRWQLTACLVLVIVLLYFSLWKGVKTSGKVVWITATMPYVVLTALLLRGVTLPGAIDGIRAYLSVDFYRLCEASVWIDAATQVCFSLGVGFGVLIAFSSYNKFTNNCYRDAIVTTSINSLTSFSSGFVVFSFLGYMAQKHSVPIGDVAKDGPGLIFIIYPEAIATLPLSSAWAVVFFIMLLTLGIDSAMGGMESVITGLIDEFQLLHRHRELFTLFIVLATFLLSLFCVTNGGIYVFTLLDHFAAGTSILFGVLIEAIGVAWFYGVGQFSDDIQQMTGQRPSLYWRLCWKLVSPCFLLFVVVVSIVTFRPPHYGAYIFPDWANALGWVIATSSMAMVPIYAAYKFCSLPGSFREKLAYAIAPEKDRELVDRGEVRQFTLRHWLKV
In short: (§1)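 HEK293 cells stably expressing human DAT or NET, seeded on PDL-coated plates 24 h before. Preincubated 5 min in Krebs–HEPES buffer pH 7.3 with compound at 0.001 μM to 1 mM (DMSO stock diluted in buffer). Substrate then added: 0.2 μM [3H]dopamine for DAT, 1 min; 0.05 μM [3H]MPP+ for NET, 3 min. Room temperature. Uptake stopped with ice-cold buffer. Cells lysed in 1% SDS and counted by scintillation. Unspecific uptake defined with 10 μM mazindol. IC50 by nonlinear regression.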

[3] = target: Sodium-dependent noradrenaline transporter (Homo sapiens, UniProt P23975); assay: Inhibition of re-uptake of [3H]MPP+ at human NET expressed in HEK293 cells preincubated for 5 mins followed by […] addition measured after 3 min by liquid scintillation counting; in short: as §1
Chain of Sodium-dependent noradrenaline transporter (P23975 whole entry): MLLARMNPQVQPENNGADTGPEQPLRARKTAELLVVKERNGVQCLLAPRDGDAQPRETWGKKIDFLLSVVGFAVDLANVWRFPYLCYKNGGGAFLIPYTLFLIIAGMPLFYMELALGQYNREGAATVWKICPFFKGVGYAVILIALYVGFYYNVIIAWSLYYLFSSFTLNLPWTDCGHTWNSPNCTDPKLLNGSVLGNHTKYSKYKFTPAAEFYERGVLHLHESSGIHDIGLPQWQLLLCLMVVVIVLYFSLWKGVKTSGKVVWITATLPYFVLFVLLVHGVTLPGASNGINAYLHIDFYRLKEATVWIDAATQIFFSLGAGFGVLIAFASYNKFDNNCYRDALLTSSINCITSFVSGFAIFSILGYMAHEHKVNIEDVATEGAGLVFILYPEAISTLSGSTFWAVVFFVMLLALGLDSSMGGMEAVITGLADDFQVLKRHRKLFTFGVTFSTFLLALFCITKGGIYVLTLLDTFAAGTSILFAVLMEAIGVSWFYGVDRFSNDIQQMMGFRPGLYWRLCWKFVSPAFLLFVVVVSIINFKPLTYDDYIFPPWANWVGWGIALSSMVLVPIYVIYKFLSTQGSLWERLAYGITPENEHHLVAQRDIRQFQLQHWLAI

[4] = target: T1, Sodium-dependent dopamine transporter; assay: Displacement of [3H]WIN 35,428 from human DAT expressed in HEK293 cells at 2 and 4 uM after 30 mins in presence of increasing concentration of cocaine by liquid scintillation counting
In short: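 Intact HEK-DAT cells on PDL-coated plates, in binding buffer (HEPES, NaCl, KCl, CaCl2, MgCl2, 10 μM ZnCl2, glucose, pH 7,3). Incubated with ~10 nM [3H]WIN 35,428, fixed concentrations of test compound and cocaine 0.001–1 μM, 30 min at 25 °C. Nonspecific binding defined with 30 μM mazindol. Cells lysed in 1% SDS and counted by scintillation. Reciprocal of bound (fmol) plotted against cocaine concentration as Dixon plot. Three experiments in triplicate, mean ± SD.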

Chain of Sodium-dependent serotonin transporter (P31645 whole entry): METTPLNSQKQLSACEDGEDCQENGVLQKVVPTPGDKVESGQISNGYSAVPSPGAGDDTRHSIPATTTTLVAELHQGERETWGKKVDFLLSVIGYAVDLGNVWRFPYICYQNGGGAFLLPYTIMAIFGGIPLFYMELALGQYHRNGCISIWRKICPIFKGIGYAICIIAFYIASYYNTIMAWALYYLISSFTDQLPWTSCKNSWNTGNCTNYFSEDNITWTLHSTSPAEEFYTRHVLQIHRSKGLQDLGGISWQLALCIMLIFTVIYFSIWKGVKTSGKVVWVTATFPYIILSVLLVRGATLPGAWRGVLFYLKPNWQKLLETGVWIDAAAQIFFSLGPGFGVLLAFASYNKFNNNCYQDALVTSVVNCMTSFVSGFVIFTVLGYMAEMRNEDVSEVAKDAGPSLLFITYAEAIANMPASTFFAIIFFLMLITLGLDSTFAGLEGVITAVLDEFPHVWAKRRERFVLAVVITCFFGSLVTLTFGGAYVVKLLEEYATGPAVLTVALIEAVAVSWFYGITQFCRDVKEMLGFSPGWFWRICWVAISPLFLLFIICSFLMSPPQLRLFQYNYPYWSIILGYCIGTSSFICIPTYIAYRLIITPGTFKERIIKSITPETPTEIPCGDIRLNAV

SMILES	IC50 ([1]; hek293)	IC50 ([2]; read-out: IC50) [µM]	IC50 ([3]; hek293)	IC50 ([2]; hek293)	IC50 ([3]; read-out: IC50) [µM]	inhibition [4]	IC50 ([1]; read-out: IC50) [µM]
Cc1ccc(C(c2ccc(C)cc2)[S+]([O-])Cc2cccs2)cc1 (stereo unspecified)	Not Active	5.8	Not Active	–	–	–	–
COc1ccnc(C[S+]([O-])C(c2ccccc2)c2ccccc2)c1OC (stereo unspecified)	Not Active	–	Not Active	Not Active	–	–	–
[O-][S+](Cc1nc(O)cc(C(F)(F)F)n1)C(c1ccccc1)c1ccccc1 (stereo unspecified)	Not Active	40.4	Not Active	–	–	–	–
O=c1[nH]nc(C[S+]([O-])C(c2ccccc2)c2ccccc2)s1 (stereo unspecified)	Not Active	38.1	–	–	85.7	–	–
Cc1cc(O)nc(C[S+]([O-])C(c2ccccc2)c2ccccc2)n1 (stereo unspecified)	Not Active	109	Not Active	–	–	–	–
COC1NN=C(C[S+]([O-])C(c2ccccc2)c2ccccc2)S1 (stereo unspecified)	Not Active	108	–	–	146	–	–
Cc1nc(O)cc(C[S+]([O-])C(c2ccccc2)c2ccccc2)n1 (stereo unspecified)	Not Active	3.1	Not Active	–	–	Active	–
Cc1cc(C[S+]([O-])C(c2ccccc2)c2ccccc2)nc(C)n1 (stereo unspecified)	Not Active	82.6	–	–	768	–	–
Cc1noc(C[S+]([O-])C(c2ccccc2)c2ccccc2)n1 (stereo unspecified)	Not Active	56.7	Not Active	–	–	–	–
[O-][S+](Cc1nc(C(F)(F)F)no1)C(c1ccccc1)c1ccccc1 (stereo unspecified)	–	43.7	–	–	71	–	209
COc1cc(C)nc(C[S+]([O-])C(c2ccccc2)c2ccccc2)n1 (stereo unspecified)	Not Active	90.5	–	–	228	–	–
[O-][S+](Cc1cc(C2CC2)on1)C(c1ccccc1)c1ccccc1 (stereo unspecified)	Not Active	38.6	Not Active	–	–	–	–
Cc1nnc(C[S+]([O-])C(c2ccccc2)c2ccccc2)s1 (stereo unspecified)	Not Active	–	Not Active	Not Active	–	–	–
[O-][S+](Cc1ccncc1)C(c1ccccc1)c1ccccc1 (stereo unspecified)	Not Active	63.5	Not Active	–	–	–	–
[O-][S+](Cc1cccs1)C(c1ccccc1)c1ccc(Br)cc1 (stereo in doubt; 11g)	–	3.7	–	–	–	–	–
[O-][S+](Cc1sccc1Cl)C(c1ccccc1)c1ccccc1 (stereo unspecified)	Not Active	4.9	–	–	188	–	–

SMILES	IC50 ([1]; hek293)	IC50 ([2]; read-out: IC50) [µM]	IC50 ([3]; hek293)	IC50 ([2]; hek293)	IC50 ([3]; read-out: IC50) [µM]	inhibition [4]	IC50 ([1]; read-out: IC50) [µM]
[O-][S+](Cc1ccsc1Br)C(c1ccccc1)c1ccccc1 (stereo unspecified)	–	29.3	–	–	144	–	59.6
Cc1scc(C[S+]([O-])C(c2ccccc2)c2ccccc2)c1C (stereo unspecified)	Not Active	284	Not Active	–	–	–	–
[O-][S@@+](Cc1cccs1)[C@@H](c1ccccc1)c1ccc(Br)cc1	Not Active	4.1	Not Active	–	–	–	–
[O-][S+](Cc1csc(Br)c1)C(c1ccccc1)c1ccccc1 (stereo unspecified)	–	16.6	–	–	67.2	–	44.7
[O-][S+](Cc1cc(Br)cs1)C(c1ccccc1)c1ccccc1 (stereo unspecified)	–	13.7	Not Active	–	–	–	70.9
NC(=O)C[S+]([O-])C(c1ccccc1)c1ccccc1 (stereo unspecified) [MODAFINIL]	–	–	–	–	284	–	–
[O-][S+](Cc1ccc(Cl)s1)C(c1ccccc1)c1ccccc1 (stereo unspecified)	–	12.8	–	–	68.4	–	57.2
[O-][S+](Cc1cccs1)C(c1ccccc1)c1ccc(Br)cc1 (stereo in doubt; 11c)	Not Active	4.2	Not Active	–	–	–	–
[O-][S+](Cc1cccs1)C(c1ccc(F)cc1)c1ccc(F)cc1 (stereo unspecified)	–	4	–	–	113	–	120
Cc1ccc(C(c2ccccc2)[S+]([O-])Cc2cccs2)cc1 (stereo unspecified)	–	2	–	–	152	–	118
[O-][S+](Cc1ccsc1)C(c1ccccc1)c1ccccc1 (stereo unspecified)	Not Active	3	–	–	57.6	–	–
CC(C)c1nnsc1C[S+]([O-])C(c1ccccc1)c1ccccc1 (stereo unspecified)	Not Active	69.1	–	–	30	–	–
[O-][S+](Cc1cccs1)C(c1ccc(Cl)cc1)c1ccc(Cl)cc1 (stereo unspecified)	Not Active	7.2	Not Active	–	–	–	–
Cc1cnc(C[S+]([O-])C(c2ccccc2)c2ccccc2)nc1 (stereo unspecified)	Not Active	156	Not Active	–	–	–	–
[O-][S@+](Cc1cccs1)[C@H](c1ccccc1)c1ccc(Br)cc1	Not Active	1.5	Not Active	–	–	–	–
[O-][S+](Cc1cccs1)C(c1ccccc1)c1ccc(Br)cc1 (stereo in doubt; 11h)	–	2.4	–	–	–	–	–
